Results as given in ChEMBL document CHEMBL1126160, “Synthesis and structure-activity relationships of 7-diazabicycloalkylquinolones, including danofloxacin, a new quinolone antibacterial agent for veterinary medicine” (J Med Chem, 1992).
≈ marks a conversion by molar mass, not a printed value.

Test system: Phocaeicola vulgatus
Assay: In vitro antibacterial activity against anaerobically grown Bacteroides vulgatus (78D029)
Type: functional
Conditions: not given
How it was run: (§1)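 Agar dilution MICs. Anaerobic strains were tested on tryptose agar with 5% bovine blood and incubated 48 h at 39 °C in an anaerobe chamber under N2/CO2/H2 (80:10:10).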

Structure (SMILES)	MIC [µg/mL]
O=C(O)c1cn(C2CC2)c2c(Cl)c(N3C[C@@H]4C[C@H]3CN4)c(F)cc2c1=O	0.1 (≈ 0.265 µM)
CCn1cc(C(=O)O)c(=O)c2cc(F)c(N3C[C@H]4CCC[C@@H](C3)N4C)cc21	1.56 (≈ 4.18 µM)
CN1[C@@H]2CC[C@H]1CN(c1c(F)cc3c(=O)c(C(=O)O)cn(CCF)c3c1F)C2	> 3.13
CN1C2CC[C@@H]1CCN(c1cc3c(cc1F)c(=O)c(C(=O)O)cn3CCF)C2	> 3.13
C=Cn1cc(C(=O)O)c(=O)c2cc(F)c(N3CCN4CCC3CC4)cc21	3.13 (≈ 8.76 µM)

Test system: Escherichia coli
Assay: Escherichia coli DNA cleavage endpoint value which is the minimum amount required (in micro g/mL) to induce detectable cleavage of supercoiled pBR322 substrate to linear form (gyrase)
Type: functional
Conditions: read-out: MIC
How it was run: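 DNA gyrase A and B subunits were purified from E. coli overproducers. About 2 units of holoenzyme were incubated with pBR322 in Tris-HCl pH 7.5 containing MgCl2, spermidine, DTT, 0.2 mM ATP, BSA and tRNA. Drug was added as 2-fold serial dilutions, and reactions ran for 60 min at 25 °C. Reactions were stopped with SDS and proteinase K, then run on agarose and stained with ethidium. The endpoint was the lowest concentration giving detectable linear DNA.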

Structure (SMILES)	minimum concentration inducing gyrase-mediated DNA cleavage [µg/mL]
O=C(O)c1cn(C2CC2)c2c(Cl)c(N3C[C@@H]4C[C@H]3CN4)c(F)cc2c1=O	0.09
CCn1cc(C(=O)O)c(=O)c2cc(F)c(N3C[C@H]4CCC[C@@H](C3)N4C)cc21	3.12
CN1[C@@H]2CC[C@H]1CN(c1c(F)cc3c(=O)c(C(=O)O)cn(CCF)c3c1F)C2	0.39
CN1C2CC[C@@H]1CCN(c1cc3c(cc1F)c(=O)c(C(=O)O)cn3CCF)C2	3.12
C=Cn1cc(C(=O)O)c(=O)c2cc(F)c(N3CCN4CCC3CC4)cc21	0.39

Test system: Actinobacillus pleuropneumoniae
Assay: In vitro antibacterial activity against anaerobically grown Actinobacillus pleuropneumoniae ([…])
Type: functional
Conditions: not given
How it was run: as §1

Structure (SMILES)	MIC [µg/mL]
O=C(O)c1cn(C2CC2)c2c(Cl)c(N3C[C@@H]4C[C@H]3CN4)c(F)cc2c1=O	0.005 (≈ 0.0132 µM)
CCn1cc(C(=O)O)c(=O)c2cc(F)c(N3C[C@H]4CCC[C@@H](C3)N4C)cc21	0.2 (≈ 0.536 µM)
CN1[C@@H]2CC[C@H]1CN(c1c(F)cc3c(=O)c(C(=O)O)cn(CCF)c3c1F)C2	0.39 (≈ 0.986 µM)
CN1C2CC[C@@H]1CCN(c1cc3c(cc1F)c(=O)c(C(=O)O)cn3CCF)C2	0.39 (≈ 0.996 µM)
C=Cn1cc(C(=O)O)c(=O)c2cc(F)c(N3CCN4CCC3CC4)cc21	0.02 (≈ 0.056 µM)

Test system: Staphylococcus aureus
Assay: In vitro antibacterial activity against aerobically grown Staphylococcus aureus (54B004)
Type: functional
Conditions: not given
How it was run: (§2)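 Agar dilution MICs. Aerobic strains were tested on brain heart infusion agar and incubated aerobically at 37 °C for 18–20 h.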

Structure (SMILES)	MIC [µg/mL]
O=C(O)c1cn(C2CC2)c2c(Cl)c(N3C[C@@H]4C[C@H]3CN4)c(F)cc2c1=O	0.2 (≈ 0.529 µM)
CCn1cc(C(=O)O)c(=O)c2cc(F)c(N3C[C@H]4CCC[C@@H](C3)N4C)cc21	0.1 (≈ 0.268 µM)
CN1[C@@H]2CC[C@H]1CN(c1c(F)cc3c(=O)c(C(=O)O)cn(CCF)c3c1F)C2	1.56 (≈ 3.95 µM)
CN1C2CC[C@@H]1CCN(c1cc3c(cc1F)c(=O)c(C(=O)O)cn3CCF)C2	0.78 (≈ 1.99 µM)
C=Cn1cc(C(=O)O)c(=O)c2cc(F)c(N3CCN4CCC3CC4)cc21	0.2 (≈ 0.56 µM)

Test system: Salmonella enterica
Assay: In vitro antibacterial activity against aerobically grown Salmonella choleraesuis (58B015)
Type: functional
Conditions: not given

Structure (SMILES)	MIC [µg/mL]
O=C(O)c1cn(C2CC2)c2c(Cl)c(N3C[C@@H]4C[C@H]3CN4)c(F)cc2c1=O	0.02 (≈ 0.0529 µM)
CCn1cc(C(=O)O)c(=O)c2cc(F)c(N3C[C@H]4CCC[C@@H](C3)N4C)cc21	1.56 (≈ 4.18 µM)
CN1[C@@H]2CC[C@H]1CN(c1c(F)cc3c(=O)c(C(=O)O)cn(CCF)c3c1F)C2	1.56 (≈ 3.95 µM)
CN1C2CC[C@@H]1CCN(c1cc3c(cc1F)c(=O)c(C(=O)O)cn3CCF)C2	> 1.56
C=Cn1cc(C(=O)O)c(=O)c2cc(F)c(N3CCN4CCC3CC4)cc21	0.1 (≈ 0.28 µM)

Test system: Bordetella bronchiseptica
Assay: In vitro antibacterial activity against aerobically grown Bordetella bronchiseptica (73A009)
Type: functional
Conditions: not given
How it was run: as §2

Structure (SMILES)	MIC [µg/mL]
O=C(O)c1cn(C2CC2)c2c(Cl)c(N3C[C@@H]4C[C@H]3CN4)c(F)cc2c1=O	0.39 (≈ 1.03 µM)
CCn1cc(C(=O)O)c(=O)c2cc(F)c(N3C[C@H]4CCC[C@@H](C3)N4C)cc21	6.25 (≈ 16.7 µM)
CN1[C@@H]2CC[C@H]1CN(c1c(F)cc3c(=O)c(C(=O)O)cn(CCF)c3c1F)C2	6.25 (≈ 15.8 µM)
CN1C2CC[C@@H]1CCN(c1cc3c(cc1F)c(=O)c(C(=O)O)cn3CCF)C2	1.56 (≈ 3.99 µM)
C=Cn1cc(C(=O)O)c(=O)c2cc(F)c(N3CCN4CCC3CC4)cc21	1.56 (≈ 4.37 µM)

Test system: Pasteurella multocida
Assay: In vitro antibacterial activity against aerobically grown Pasteurella multocida (59A006)
Type: functional
Conditions: not given
How it was run: as §2

Structure (SMILES)	MIC [µg/mL]
O=C(O)c1cn(C2CC2)c2c(Cl)c(N3C[C@@H]4C[C@H]3CN4)c(F)cc2c1=O	0.005 (≈ 0.0132 µM)
CCn1cc(C(=O)O)c(=O)c2cc(F)c(N3C[C@H]4CCC[C@@H](C3)N4C)cc21	0.78 (≈ 2.09 µM)
CN1[C@@H]2CC[C@H]1CN(c1c(F)cc3c(=O)c(C(=O)O)cn(CCF)c3c1F)C2	0.39 (≈ 0.986 µM)
CN1C2CC[C@@H]1CCN(c1cc3c(cc1F)c(=O)c(C(=O)O)cn3CCF)C2	0.39 (≈ 0.996 µM)
C=Cn1cc(C(=O)O)c(=O)c2cc(F)c(N3CCN4CCC3CC4)cc21	0.05 (≈ 0.14 µM)

Test system: not listed separately
Assay: In vitro evaluation for antibacterial activity against anaerobically grown Treponema hyodysenteriae (94A007)
Type: functional
Conditions: Brachyspira hyodysenteriae

Structure (SMILES)	MIC [µg/mL]
O=C(O)c1cn(C2CC2)c2c(Cl)c(N3C[C@@H]4C[C@H]3CN4)c(F)cc2c1=O	1.56 (≈ 4.13 µM)
CCn1cc(C(=O)O)c(=O)c2cc(F)c(N3C[C@H]4CCC[C@@H](C3)N4C)cc21	6.25 (≈ 16.7 µM)
CN1[C@@H]2CC[C@H]1CN(c1c(F)cc3c(=O)c(C(=O)O)cn(CCF)c3c1F)C2	> 3.13
CN1C2CC[C@@H]1CCN(c1cc3c(cc1F)c(=O)c(C(=O)O)cn3CCF)C2	> 3.13
C=Cn1cc(C(=O)O)c(=O)c2cc(F)c(N3CCN4CCC3CC4)cc21	0.39 (≈ 1.09 µM)

Test system: Trueperella pyogenes
Assay: In vitro antibacterial activity against anaerobically grown Actinomyces pyogenes (14D002)
Type: functional
Conditions: not given
How it was run: as §1

Structure (SMILES)	MIC [µg/mL]
O=C(O)c1cn(C2CC2)c2c(Cl)c(N3C[C@@H]4C[C@H]3CN4)c(F)cc2c1=O	0.39 (≈ 1.03 µM)
CCn1cc(C(=O)O)c(=O)c2cc(F)c(N3C[C@H]4CCC[C@@H](C3)N4C)cc21	6.25 (≈ 16.7 µM)
CN1[C@@H]2CC[C@H]1CN(c1c(F)cc3c(=O)c(C(=O)O)cn(CCF)c3c1F)C2	> 3.13
CN1C2CC[C@@H]1CCN(c1cc3c(cc1F)c(=O)c(C(=O)O)cn3CCF)C2	> 3.13
C=Cn1cc(C(=O)O)c(=O)c2cc(F)c(N3CCN4CCC3CC4)cc21	3.13 (≈ 8.76 µM)

Test system: not listed separately
Assay: In vitro antibacterial activity against Aerobically grown Pasteurella haemolytica (59B018)
Type: functional
Conditions: Mannheimia haemolytica
How it was run: as §2

Structure (SMILES)	MIC [µg/mL]
O=C(O)c1cn(C2CC2)c2c(Cl)c(N3C[C@@H]4C[C@H]3CN4)c(F)cc2c1=O	0.005 (≈ 0.0132 µM)
CCn1cc(C(=O)O)c(=O)c2cc(F)c(N3C[C@H]4CCC[C@@H](C3)N4C)cc21	0.1 (≈ 0.268 µM)
CN1[C@@H]2CC[C@H]1CN(c1c(F)cc3c(=O)c(C(=O)O)cn(CCF)c3c1F)C2	0.78 (≈ 1.97 µM)
CN1C2CC[C@@H]1CCN(c1cc3c(cc1F)c(=O)c(C(=O)O)cn3CCF)C2	1.56 (≈ 3.99 µM)
C=Cn1cc(C(=O)O)c(=O)c2cc(F)c(N3CCN4CCC3CC4)cc21	0.05 (≈ 0.14 µM)

Test system: Escherichia coli
Assay: In vitro antibacterial activity against aerobically grown Escherichia coli (51A538)
Type: functional
Conditions: not given
How it was run: as §2

Structure (SMILES)	MIC [µg/mL]
O=C(O)c1cn(C2CC2)c2c(Cl)c(N3C[C@@H]4C[C@H]3CN4)c(F)cc2c1=O	0.02 (≈ 0.0529 µM)
CCn1cc(C(=O)O)c(=O)c2cc(F)c(N3C[C@H]4CCC[C@@H](C3)N4C)cc21	1.56 (≈ 4.18 µM)
CN1[C@@H]2CC[C@H]1CN(c1c(F)cc3c(=O)c(C(=O)O)cn(CCF)c3c1F)C2	0.78 (≈ 1.97 µM)
CN1C2CC[C@@H]1CCN(c1cc3c(cc1F)c(=O)c(C(=O)O)cn3CCF)C2	1.56 (≈ 3.99 µM)
C=Cn1cc(C(=O)O)c(=O)c2cc(F)c(N3CCN4CCC3CC4)cc21	0.1 (≈ 0.28 µM)

Test system: Clostridium perfringens
Assay: microbe, parasite or virus in culture
Type: functional
Conditions: not given

Structure (SMILES)	MIC [µg/mL]
O=C(O)c1cn(C2CC2)c2c(Cl)c(N3C[C@@H]4C[C@H]3CN4)c(F)cc2c1=O	0.1 (≈ 0.265 µM)
CCn1cc(C(=O)O)c(=O)c2cc(F)c(N3C[C@H]4CCC[C@@H](C3)N4C)cc21	0.39 (≈ 1.04 µM)
CN1[C@@H]2CC[C@H]1CN(c1c(F)cc3c(=O)c(C(=O)O)cn(CCF)c3c1F)C2	0.78 (≈ 1.97 µM)
CN1C2CC[C@@H]1CCN(c1cc3c(cc1F)c(=O)c(C(=O)O)cn3CCF)C2	1.56 (≈ 3.99 µM)
C=Cn1cc(C(=O)O)c(=O)c2cc(F)c(N3CCN4CCC3CC4)cc21	0.2 (≈ 0.56 µM)
